Results taken from ChEMBL document CHEMBL1926544, “Tyrosine-based 1-(S)-[3-hydroxy-2-(phosphonomethoxy)propyl]cytosine and -adenine ((S)-HPMPC and (S)-HPMPA) prodrugs: synthesis, stability, antiviral activity, and in vivo transport studies” (J Med Chem, 2011).

Experiments:
[1] = Half life in phosphate buffer at pH 6.5 at 37 degC by LC/MS analysis; assay type: physicochemical
[2] = Half life in phosphate buffer at pH 7.4 at 37 degC assessed as half life by LC/MS analysis; assay type: physicochemical
[3] = Half life in Sprague-Dawley rat intestinal homogenate at pH 6.5 by LC/MS analysis; assay type: ADME, tissue-based, Intestine
In short: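 Compound stock (1 mg/ml, 400 µL) mixed with 260 µL buffer and 140 µL homogenate, 37 °C. Samples taken over time, quenched with methanol, centrifuged, supernatant analysed by LC-MS (C18, acetonitrile gradient in ammonium acetate pH 5.5). Run separately for each phosphorus diastereomer.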

[4] = Antiviral activity against Cowpox virus Brighton infected in HFF cells incubated for 3 days by plaque reduction assay; assay type: functional, cell-based, Cowpox virus (Brighton Red)
Human alphaherpesvirus 1 = assay: Antiviral activity against HSV1 KOS infected in HFF cells incubated for 3 days by plaque reduction assay; assay type: functional, organism-based
In short: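 HFF monolayer plaque reduction, about 100 plaques per well. Drug overlay (100 µM down to 0.03 µM), about 3 days incubation, crystal violet staining, macroscopic plaques counted. IC50 from regression of % plaque reduction relative to no-drug wells. Duplicate; acyclovir run as positive control.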

HFF = assay: Cytotoxicity against HFF cells after 48 hrs by visual cytotoxicity observation assay; assay type: cell-based, Homo sapiens; conditions: Homo sapiens, HFF, 48 h
KB = assay: Cytotoxicity against human KB cells after 48 hrs by crystal violet staining based spectrophotometric analysis; assay type: cell-based
In short: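 KB cells at 5000 per well, left overnight at 37 °C. Compound added at eight concentrations in triplicate, 48 h at 37 °C in CO2 (two population doublings). Cells ethanol-fixed and crystal violet stained; dye eluted with acidified ethanol, read at 570 nm. IC50 by regression of % inhibition against log concentration.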

Human betaherpesvirus 5 = assay: Antiviral activity against HCMV Towne infected in HFF cells incubated for 10 days by plaque reduction assay; assay type: functional, organism-based
In short: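 Towne strain (plaque-purified P0) on HFF cells, about 100 plaques per well. Drug overlay (100 µM down to 0.03 µM), about 10 days incubation, crystal violet staining, microscopic plaques counted. IC50 from regression of % plaque reduction versus no-drug wells. Duplicate; ganciclovir as positive control.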

Vaccinia virus = assay: Antiviral activity against Vaccinia virus Copenhagen infected in HFF cells incubated for 3 days by plaque reduction assay; assay type: functional, organism-based, Orthopoxvirus vaccinia
[5] = Human alphaherpesvirus 1, KOS, HFF, 72 h
[6] = Human betaherpesvirus 5, Towne, HFF, 240 h
[7] = Orthopoxvirus vaccinia, Copenhagen, HFF, 72 h

For `CC(C)(C)NC(=O)[C@H](N)Cc1ccc(O[P@]2(=O)CO[C@@H](Cn3ccc(N)nc3=O)CO2)cc1`, the half-life [1] was 3.5 h, the half-life [2] was 1 h and the half-life [3] was 3.85 h.
Compound `CC(C)CNC(=O)[C@@H](N)Cc1ccc(O[P@]2(=O)CO[C@@H](Cn3cnc4c(N)ncnc43)CO2)cc1` has a half-life [1] of 2.03 h, a half-life [2] of 0.433 h and a half-life [3] of 1.9 h.
For `Nc1ccn(C[C@H]2COP(=O)(O)CO2)c(=O)n1` [CYCLIC CIDOFOVIR], the IC50 ([4]; Cowpox virus, HFF, 72 h) was 30 µM, the IC50 (Human alphaherpesvirus 1; [5]) was 50 µM and the IC50 (HFF) was greater than 100 µM. It also gave an IC50 (KB) greater than 100 µM.
For `Nc1ncnc2c1ncn2C[C@@H](CO)OCP(=O)(O)O`, the IC50 ([4]; Cowpox virus, HFF, 72 h) was 4 µM, the IC50 (Human betaherpesvirus 5; [6]) was 0.41 µM and the IC50 (Human alphaherpesvirus 1; [5]) was 35 µM. The IC50 (HFF) was 100 µM, the IC50 (KB) was greater than 100 µM and the IC50 (Vaccinia virus; [7]) was 2 µM.
`CC(C)OC(=O)[C@@H](N)Cc1ccc(O[P@@]2(=O)CO[C@@H](Cn3ccc(N)nc3=O)CO2)cc1` gave a half-life [1] of 12.8 h, a half-life [2] of 3.98 h and a half-life [3] of less than 0.5 h.
`Nc1nc2c(ncn2COC(CO)CO)c(=O)[nH]1` [GANCICLOVIR] showed an IC50 (Human betaherpesvirus 5; [6]) of 0.14 µM and an IC50 (HFF) greater than 100 µM.
For `CC(C)OC(=O)[C@@H](N)Cc1ccc(OP2(=O)CO[C@@H](Cn3ccc(N)nc3=O)CO2)cc1` (mixture of isomers; form 1), the IC50 ([4]; hff) was 40 µM, the IC50 (Human betaherpesvirus 5; [6]) was 0.12 µM and the IC50 (Human alphaherpesvirus 1; hff) was 20 µM. The IC50 (HFF) was greater than 100 µM, the IC50 (KB) was greater than 100 µM and the IC50 (Vaccinia virus; hff) was 30 µM.
With `COC(=O)[C@H](N)Cc1ccc(O[P@@]2(=O)CO[C@@H](Cn3ccc(N)nc3=O)CO2)cc1` the half-life [1] was 6.42 h, the half-life [2] was 2.1 h and the half-life [3] was 3.5 h.
Compound `CC(C)CNC(=O)[C@@H](N)Cc1ccc(OP(=O)(O)CO[C@H](CO)Cn2cnc3c(N)ncnc32)cc1` has an IC50 ([4]; Cowpox virus, HFF, 72 h) of 3 µM, an IC50 (Human betaherpesvirus 5; [6]) of 0.29 µM and an IC50 (Human alphaherpesvirus 1; [5]) of 45 µM. For the same compound, the IC50 (HFF) was 100 µM, the IC50 (KB) was greater than 100 µM and the IC50 (Vaccinia virus; [7]) was 0.5 µM.
Compound `COC(=O)[C@@H](N)Cc1ccc(O[P@]2(=O)CO[C@@H](Cn3cnc4c(N)ncnc43)CO2)cc1` has a half-life [1] of 0.917 h and a half-life [3] of less than 0.5 h.
Work on `COC(=O)[C@@H](N)Cc1ccc(OP2(=O)CO[C@@H](Cn3ccc(N)nc3=O)CO2)cc1` (mixture of isomers) yielded an IC50 ([4]; Cowpox virus, HFF, 72 h) of 50 µM, an IC50 (Human betaherpesvirus 5; [6]) of 0.23 µM and an IC50 (Human alphaherpesvirus 1; [5]) of 25 µM. It also gave an IC50 (HFF) greater than 100 µM, an IC50 (KB) greater than 100 µM and an IC50 (Vaccinia virus; [7]) of 4 µM.
With `Nc1ncnc2c1ncn2C[C@H]1COP(=O)(O)CO1` the IC50 ([4]; Cowpox virus, HFF, 72 h) was 0.6 µM, the IC50 (Human betaherpesvirus 5; [6]) was 1.3 µM and the IC50 (Human alphaherpesvirus 1; [5]) was 30 µM. For the same compound, the IC50 (HFF) was 100 µM, the IC50 (KB) was greater than 100 µM and the IC50 (Vaccinia virus; [7]) was 1 µM.
Work on `CC(C)CNC(=O)[C@@H](N)Cc1ccc(OP2(=O)CO[C@@H](Cn3cnc4c(N)ncnc43)CO2)cc1` (mixture of isomers; form 1) yielded an IC50 ([4]; hff) of 7 µM, an IC50 (Human betaherpesvirus 5; hff) of 0.3 µM and an IC50 (Human alphaherpesvirus 1; [5]) of 50 µM. The IC50 (HFF) was greater than 100 µM, the IC50 (KB) was greater than 100 µM and the IC50 (Vaccinia virus; hff) was 4.5 µM.
With `COC(=O)[C@H](Cc1ccc(OP2(=O)CO[C@@H](Cn3ccc(N)nc3=O)CO2)cc1)NC(=O)[C@@H](N)C(C)C` (mixture of isomers) the IC50 ([4]; Cowpox virus, HFF, 72 h) was 30 µM, the IC50 (Human betaherpesvirus 5; [6]) was less than 0.1 µM and the IC50 (Human alphaherpesvirus 1; [5]) was 15 µM. For the same compound, the IC50 (KB) was greater than 100 µM and the IC50 (Vaccinia virus; [7]) was 20 µM.
Work on `Nc1ccn(C[C@@H](CO)OCP(=O)(O)O)c(=O)n1` [CIDOFOVIR] yielded an IC50 ([4]; Cowpox virus, HFF, 72 h) of 30 µM, an IC50 (Human betaherpesvirus 5; [6]) of 0.28 µM and an IC50 (HFF) of 100 µM. It also gave an IC50 (KB) greater than 100 µM.
With `COC(=O)[C@H](Cc1ccc(OP2(=O)CO[C@@H](Cn3cnc4c(N)ncnc43)CO2)cc1)NC(=O)[C@@H](N)C(C)C` (mixture of isomers) the IC50 ([4]; Cowpox virus, HFF, 72 h) was 8 µM, the IC50 (Human betaherpesvirus 5; [6]) was 0.3 µM and the IC50 (Human alphaherpesvirus 1; [5]) was 35 µM. It also gave an IC50 (HFF) greater than 100 µM, an IC50 (KB) greater than 100 µM and an IC50 (Vaccinia virus; [7]) of 4 µM.
Compound `CC(C)CNC(=O)[C@@H](N)Cc1ccc(O[P@@]2(=O)CO[C@@H](Cn3cnc4c(N)ncnc43)CO2)cc1` has a half-life [1] of 12.8 h, a half-life [2] of 3.85 h and a half-life [3] of 12.8 h.
